Shown are actives, neighbours in structure and some others; about 2.8% of the full set was active somewhere.
NPY Y2 blocker: NPY-Y2 receptor antagonists, primary screen, cell-based. Neuropeptide Y receptor type 2 (Homo sapiens), P49146. NPY-Y2 expressing cells, antagonist mode. inhibition, % at 2.7 µM. actives 0.99% (n = 140,000); in the data active = inhibition above about 17%
NPY1 pot ag: NPY-Y1 receptor potentiators or agonists, primary screen, cell-based | Neuropeptide Y receptor type 1 (Homo sapiens), P25929 | NPY-Y1 expressing cells, potentiator/agonist activation | activation, % at 3.6 µM | actives 0.37% (n = 220,000) | AID 1304, 2008; in the data active = activation above about 33%, passing the limit was not always enough;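 also: cells stimulated with NPY at EC10 then isoproterenol at EC100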
Target sequence (P25929 whole entry, looked up): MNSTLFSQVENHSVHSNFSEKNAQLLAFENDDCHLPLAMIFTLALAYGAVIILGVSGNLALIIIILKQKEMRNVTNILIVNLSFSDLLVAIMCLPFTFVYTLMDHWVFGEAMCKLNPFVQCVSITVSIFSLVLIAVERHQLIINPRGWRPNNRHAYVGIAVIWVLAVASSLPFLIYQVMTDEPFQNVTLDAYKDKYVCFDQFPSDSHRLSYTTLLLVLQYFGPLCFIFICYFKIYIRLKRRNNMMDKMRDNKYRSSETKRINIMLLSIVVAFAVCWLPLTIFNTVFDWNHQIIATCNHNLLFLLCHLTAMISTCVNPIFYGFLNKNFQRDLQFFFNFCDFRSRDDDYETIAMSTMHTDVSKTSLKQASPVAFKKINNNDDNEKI
PGE2 EP2 inh: human EP2 receptor antagonists, primary screen, TR-FRET cAMP, C6 glioma cells; Prostaglandin E2 receptor EP2 subtype (Homo sapiens), P43116; C6 glioma cells expressing human EP2; cells stimulated with saturating PGE2; inhibition, % at 25 µM; actives 0.52% (n = 260,000); AID 1422, 2008;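 active = percent inhibition above 40 after rounding to a whole number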;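 also: rat C6 glioma host cells with rolipram phosphodiesterase inhibitor present; the protocol text gives 20 µM as final concentration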
EP2 mod: EP2 receptor modulators, cAMP readout, primary screen, cell-based, HTRF cAMP, PGE2 stimulation; induction, % at 25 µM; Prostaglandin E2 receptor EP2 subtype (Homo sapiens), P43116; actives 0.83% (n = 260,000); AID 940, 2007; EP2-expressing cells, cAMP HTRF FRET, PGE2 co-stimulation;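 active = compounds whose cAMP rise, as percent of the full-agonist control response, exceeds 60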;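 also: rat C6 glioma line stably carrying human EP2 under a CMV promoter; the protocol text gives 20 µM as final concentration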
NPY2 pot ag: NPY-Y2 potentiators or agonists, primary screen, cell-based; Neuropeptide Y receptor type 2 (Homo sapiens), P49146; cells expressing NPY-Y2, potentiator/agonist read-out; activation, % at 3.6 µM; actives 0.45% (n = 220,000); AID 1359, 2008; in the data active = activation above about 27%;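 also: cells stimulated with NPY near EC25 plus isoproterenol at EC100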
NPY-Y1 antag: NPY-Y1 receptor antagonists, primary screen, cell-based; Neuropeptide Y receptor type 1 (Homo sapiens), P25929; HEK293-CNG Y1 cells, membrane potential fluorescence; NPY at EC95, then isoproterenol; inhibition, % at 3.6 µM; actives 1% (n = 200,000); AID 1040, 2008;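 active = inhibition above the campaign mean inhibition of all tested compounds plus 3 SD, cut at about 20% in these data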
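Assay system: HEK293 cells with Y1 receptor plus CNG channel | Probe or stimulus: NPY (25 nM), isoproterenol (1 µM), Ro 20-1724 (25 µM) | Timing: Compound incubation 1 h at room temperature, readout 45 min post-stimulation | Measured by: Membrane-potential fluorescent dye readout | Benchmarks: High control isoproterenol alone, low control NPY with isoproterenol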
EP2 cAMP induct: cAMP induction in EP2, EP4, beta2-AR and parental cells, confirmation, counter-screen for EP2 modulator project, cell-based, five parallel assays, C6 glioma, HEK293; cAMP HTRF induction; plus low (about EC15) PGE2 agonist; calls only at 20 µM (by protocol); actives 47% (n = 1,300); AID 1080, 2008; shares compounds with EP2 mod;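 active = cAMP induction above 50% in the main assay while under 30% in all four parallel counter assays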;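 also: rat C6 glioma cells stably expressing human EP2 receptor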
Numbers stand for hits; ! = repeats disagree.

Screening Cc1ccccc1NC(=O)C1C(=O)N(C)C23CCCCC2C1c1ccccc1O3 (stereo not drawn) returned PGE2 EP2 inh inactive and EP2 mod inactive.
`CC(C)(C)c1[nH]ncc1CN(CCCn1ccnc1)Cc1ccccc1Cl` gave PGE2 EP2 inh inactive and EP2 mod inactive.
`COc1cc2c(cc1OC)CN(c1ccc(-c3ccccc3OC)nn1)CC2` gave NPY Y2 blocker inactive, NPY1 pot ag inactive, PGE2 EP2 inh inactive, EP2 mod 65.2!, NPY2 pot ag inactive, NPY-Y1 antag inactive and EP2 cAMP induct inactive.
`COc1ccc(OC)c(-c2[nH]nc3c2C(c2cccc(Cl)c2Cl)C(C#N)=C(N)O3)c1` (stereo not drawn) gave PGE2 EP2 inh inactive and EP2 mod inactive.
For CN1Cc2cccc(C(=O)N3CCC(n4nnc(-c5ccc(F)cc5)n4)CC3)c2C1=O the results were EP2 mod inactive.
For O=c1cc(N2CCCCC2)c(-c2ccccc2)nn1Cc1ccc(F)cc1 the results were NPY1 pot ag inactive, PGE2 EP2 inh inactive, EP2 mod 88, NPY2 pot ag inactive, NPY-Y1 antag inactive and EP2 cAMP induct active.
For COc1ccc(C2CCN(Cc3ccncc3)CC2)cc1OC the results were PGE2 EP2 inh inactive and EP2 mod inactive.
For c1ccc(-c2noc(-c3ccccc3-c3ccccc3)n2)cc1 the results were NPY Y2 blocker inactive, NPY1 pot ag inactive, PGE2 EP2 inh inactive, EP2 mod inactive, NPY2 pot ag inactive, NPY-Y1 antag inactive and EP2 cAMP induct active.
Cc1cccc(Oc2sc(C(=O)c3ccccc3)c(N)c2C#N)c1 was read as NPY Y2 blocker inactive, NPY1 pot ag inactive, PGE2 EP2 inh inactive, EP2 mod 72.0, NPY2 pot ag inactive, NPY-Y1 antag inactive and EP2 cAMP induct inactive.
COc1ccccc1/C=N/N(C(C)=O)c1nc(-c2ccc(F)cc2)cs1 was read as NPY Y2 blocker inactive, NPY1 pot ag inactive, PGE2 EP2 inh inactive, EP2 mod 73.2, NPY2 pot ag inactive, NPY-Y1 antag inactive and EP2 cAMP induct inactive.
`COc1ccc(/C(O)=C2/C(=O)C(=O)N(CCC(=O)O)C2c2ccccn2)cc1` (stereo not drawn) gave PGE2 EP2 inh inactive and EP2 mod inactive.
Cc1cc(C)c2[nH]c(=O)c(C(c3nnnn3C(C)(C)C)N3CCN(Cc4ccccc4)CC3)cc2c1 (stereo not drawn) was read as PGE2 EP2 inh inactive and EP2 mod inactive.
COc1ccc(OC)c(C(=O)CSc2nnc(Cc3cccs3)n2CCc2ccccc2)c1 was read as NPY Y2 blocker inactive, NPY1 pot ag inactive, PGE2 EP2 inh inactive, EP2 mod 66, NPY2 pot ag inactive, NPY-Y1 antag inactive and EP2 cAMP induct active.
Screening CCCc1cc(C(=O)N2CCc3onc(-c4cccc(OC)c4)c3C2)n[nH]1 returned PGE2 EP2 inh inactive and EP2 mod inactive.
CC(=O)c1ccc(S(=O)(=O)NCCCC(=O)NCCc2ccccn2)cc1 was read as NPY Y2 blocker inactive, NPY1 pot ag inactive, PGE2 EP2 inh inactive, EP2 mod 71, NPY2 pot ag inactive, NPY-Y1 antag inactive and EP2 cAMP induct inactive.
O=C(O)CSc1nnc(-c2ccc(F)cc2)o1 was read as PGE2 EP2 inh inactive and EP2 mod inactive.
`CC(C)N(Cc1nc(-c2ccccc2)no1)S(=O)(=O)c1ccccc1` gave NPY Y2 blocker inactive, NPY1 pot ag inactive, PGE2 EP2 inh inactive, EP2 mod inactive, NPY2 pot ag inactive and NPY-Y1 antag inactive.
COc1ccccc1NC(=O)c1sc(NC(=O)Cc2ccccc2)c(C#N)c1C was read as PGE2 EP2 inh inactive and EP2 mod inactive.
Screening Cc1ccc(C(=O)C2=C(O)C(=O)N(CCCn3ccnc3)C2c2ccc(OC(C)C)cc2)o1 (stereo not drawn) returned NPY Y2 blocker inactive, NPY1 pot ag inactive, PGE2 EP2 inh inactive, EP2 mod 65.1, NPY2 pot ag inactive, NPY-Y1 antag inactive and EP2 cAMP induct inactive.
For CC1(C)c2ssc(=S)c2-c2ccccc2N1C(=O)Cc1ccc(F)cc1 the results were PGE2 EP2 inh inactive and EP2 mod inactive.
COc1cc(/C=C2/C(=O)NN(c3cccc(C)c3)C2=O)cc([N+](=O)[O-])c1O was read as NPY1 pot ag inactive, PGE2 EP2 inh inactive, EP2 mod inactive, NPY2 pot ag inactive and NPY-Y1 antag inactive.
Fc1ccc(Oc2nc(-c3ccccc3)nnc2C(F)(F)F)cc1 was read as NPY Y2 blocker inactive, NPY1 pot ag inactive, PGE2 EP2 inh inactive, EP2 mod 68.7, NPY2 pot ag inactive, NPY-Y1 antag inactive and EP2 cAMP induct active.
CCc1ccc2[nH]c(=O)c(CN(Cc3cccnc3)S(=O)(=O)c3ccc4c(c3)OCCO4)cc2c1 was read as PGE2 EP2 inh inactive and EP2 mod inactive.
COC(=O)C1=CN(C)C=C(C(=O)OC)C1c1ccsc1 was read as NPY Y2 blocker inactive, NPY1 pot ag inactive, PGE2 EP2 inh inactive, EP2 mod inactive, NPY2 pot ag inactive and NPY-Y1 antag inactive.
Cc1cc2c3c(c1)C1(SCC(=O)N1c1ccc(F)cc1)C(=O)N3C(C)(C)CC2C (stereo not drawn) was read as NPY Y2 blocker inactive, NPY1 pot ag inactive, PGE2 EP2 inh inactive, EP2 mod 67, NPY2 pot ag inactive, NPY-Y1 antag inactive and EP2 cAMP induct inactive.
COc1ccc2nc(NC3=NCN(CCN4CCOCC4)CN3)nc(C)c2c1 was read as PGE2 EP2 inh inactive and EP2 mod inactive.
For C=CCc1cc(C=O)cc(OCC)c1OCc1ccc(Cl)cc1 the results were NPY Y2 blocker inactive, NPY1 pot ag inactive, PGE2 EP2 inh inactive, EP2 mod 87, NPY2 pot ag inactive, NPY-Y1 antag inactive and EP2 cAMP induct active.
CC1=C(C)/C(=N\OS(=O)(=O)c2ccc(C)cc2)C=CC1=O was read as NPY Y2 blocker inactive, NPY1 pot ag inactive, PGE2 EP2 inh inactive, EP2 mod inactive, NPY2 pot ag inactive and NPY-Y1 antag inactive.
`Fc1ccc(Sc2nc(-c3ccccc3)nnc2C(F)(F)F)cc1` gave NPY Y2 blocker inactive, NPY1 pot ag inactive, PGE2 EP2 inh inactive, EP2 mod 65.2, NPY2 pot ag inactive, NPY-Y1 antag inactive and EP2 cAMP induct inactive.
Screening CCn1c2cc(C)oc2c2cnn(C(C)C(=O)NCc3ccccn3)c(=O)c21 (stereo not drawn) returned EP2 mod inactive.

Screening data from PubChem.
